In ChEMBL document CHEMBL1156066 (J Med Chem, 2009):
pEC50, pIC50: −log10 of the molar value. Values after ≈ are worked out from the molar mass of the structure shown.

Key:
[1] = Cytotoxicity against human cervical cancer cells; type: cell-based, Cancer cell lines
[2] = Cytotoxicity against HEK cells; type: cell-based, HEK293; settings: human
[3] = Inhibition of HIV1 JRFL gp120/CD4 interaction in human HeLa67 cells assessed as inhibition of viral entry after 3 days by luciferase reporter gene assay; type: cell-based
Outline: (§1)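 HeLa 67 cells (HeLa expressing CD4, CCR5 and CXCR4; DMEM, 10% heat-inactivated FBS, penicillin/streptomycin) were plated at 10^5 cells/well the day before infection. They were then infected with HIV LAI-Δenv-luc pseudotyped with JRFL or LAI envelope, in the presence of 10-step 3-fold DMSO serial dilutions (30 mM stocks), run in duplicate. After 3 days at 37 C, firefly luciferase was read. EC50 was from a one-site fit.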

[4] = biological target: Voltage-gated inwardly rectifying potassium channel KCNH2 (Homo sapiens, UniProt Q12809); test: Inhibition of human ERG by channel flux assay
[5] = Ratio of plasma concentration in monkey at 5 mg/kg, po to EC50 for HIV1 clinical isolates; type: ADME, organism-based; parameters: dose 5 mg/kg, route oral; settings: in vivo
[6] = tested on: Human immunodeficiency virus 1; test: Antiviral activity against HIV1 clinical isolates; type: functional, organism-based
[7] = Lipophilicity, log D at pH 6.5; type: physicochemical; settings: buffer
Outline: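 Log D was measured by the octanol/water shake-flask method using phosphate buffered solution, pH 6.5.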

[8] = biological target: Cytochrome P450 2D6 (Homo sapiens, UniProt P10635); test: Inhibition of recombinant CYP2D6; type: ADME
[9] = Cytotoxicity against human lung cancer cell; type: cell-based, Cancer cell lines; settings: lung cancer cells
[10] = Cytotoxicity against human MT2 cells after 3 days by XTT assay; type: cell-based
Outline: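 Uninfected MT-2 cells were exposed to 10-step 3-fold serial compound dilutions (30 mM DMSO stocks), run in parallel with the antiviral assay. Cell health was read by XTT after 3 days. CC50 was fitted with the same one-site equation as EC50.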

[11] = Ratio of plasma concentration in dog at 5 mg/kg, po to EC50 for HIV1 clinical isolates; type: ADME, organism-based; parameters: dose 5 mg/kg, route oral; settings: in vivo
[12] = biological target: Cytochrome P450 2C9 (Homo sapiens, UniProt P11712); test: Inhibition of recombinant CYP2C9; type: ADME
[13] = Cmax in dog at 200 mg/kg; type: ADME, organism-based, Canis lupus familiaris; parameters: dose 200 mg/kg; settings: in vivo
Outline: (§2)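 Dogs were dosed at 200 mpk, with ECG monitored for drug-related changes and plasma Cmax determined.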

[14] = Solubility at pH 4 to 8; type: physicochemical; settings: buffer
[15] = Terminal half life in rat at 5 mg/kg, iv; type: ADME, organism-based; parameters: dose 5 mg/kg, route intravenous; settings: in vivo, read-out: beta t1/2 (converted)
[16] = Stability at pH 7 after 48 hrs; type: physicochemical; settings: buffer, pH 7, 48 h
Outline: (§3)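 The compound was held in solution at pH 2 or pH 7 for 48 h at 37 C and then checked for chemical change.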

[17] = biological target: T1, Cytochrome P450 1A2 (Homo sapiens, UniProt P05177); test: Inhibition of recombinant CYP1A2; type: ADME
T1 sequence (P05177 whole entry): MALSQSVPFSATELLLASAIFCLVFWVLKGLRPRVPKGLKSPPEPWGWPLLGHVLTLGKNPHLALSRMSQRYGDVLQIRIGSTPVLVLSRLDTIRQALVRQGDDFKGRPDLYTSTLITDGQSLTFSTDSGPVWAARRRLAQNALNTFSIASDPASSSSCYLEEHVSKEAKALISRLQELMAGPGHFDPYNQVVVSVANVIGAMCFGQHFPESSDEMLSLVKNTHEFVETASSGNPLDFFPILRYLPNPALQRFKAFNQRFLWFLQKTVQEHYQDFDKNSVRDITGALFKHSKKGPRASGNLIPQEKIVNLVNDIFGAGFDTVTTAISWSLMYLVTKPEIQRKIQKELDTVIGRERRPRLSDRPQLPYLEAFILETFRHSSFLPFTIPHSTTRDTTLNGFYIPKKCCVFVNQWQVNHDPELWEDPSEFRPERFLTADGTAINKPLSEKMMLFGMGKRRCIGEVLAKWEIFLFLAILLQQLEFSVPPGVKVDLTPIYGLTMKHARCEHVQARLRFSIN

[18] = Stability at pH 2 after 48 hrs; type: physicochemical; settings: buffer, pH 2, 48 h; outline: as §3
[19] = Cytotoxicity against human PBMC; type: cell-based
[20] = Solubility at pH 1.5; type: physicochemical; settings: buffer
[21] = Permeability across human Caco-2 cell membrane at pH 6.5; type: ADME, cell-based; settings: Caco-2, pH 6.5, read-out: permeability
[22] = Inhibition of HIV1 LAI gp120/CD4 interaction in human HeLa67 cells assessed as inhibition of viral entry after 3 days by luciferase reporter gene assay; type: cell-based; outline: as §1
[23] = biological target: T2, Cytochrome P450 3A4 (Homo sapiens, UniProt P08684); test: Inhibition of recombinant CYP3A4 using 7-benzyloxyresorufin as substrate; type: ADME
[24] = tested on: Rattus norvegicus; test: AUC in rat at 5 mg/kg, po; type: ADME, organism-based, Plasma; parameters: dose 5 mg/kg, route oral; settings: in vivo
[25] = Ratio of plasma concentration in rat at 5 mg/kg, po to EC50 for HIV1 clinical isolates; type: ADME, organism-based; parameters: dose 5 mg/kg, route oral; settings: in vivo
[26] = biological target: T2, Cytochrome P450 3A4; test: Inhibition of recombinant CYP3A4 using benzyloxy-4-(trifluoromethyl)coumarin as substrate; type: ADME
[27] = tested on: Hepatocyte; test: Cytotoxicity against human hepatocytes up to 200 uM in absence of CYP450 enzymes; type: ADME, cell-based
Outline: (§4)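 Hepatocytes in vitro were exposed to concentrations up to 200 μM, with or without expression of each of the four major CYP 450 enzymes.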

[28] = Cytotoxicity against human larynx cancer cells; type: cell-based, Cancer cell lines
[29] = Cytotoxicity against human T cell; type: cell-based; settings: T cells
[30] = biological target: Cytochrome P450 2C19 (Homo sapiens, UniProt P33261); test: Inhibition of recombinant CYP2C19; type: ADME
[31] = Aqueous solubility of crystalline form of compound in buffer solution of pH 10 at 25 degC; type: physicochemical
[32] = tested on: Canis familiaris; test: Cardiotoxicity in dog assessed as changes in ECG at 200 mg/kg; type: toxicity, organism-based, Canis lupus familiaris; parameters: dose 200 mg/kg; settings: in vivo; outline: as §2
[33] = Aqueous solubility of crystalline form of compound in buffer solution of pH 6.5 at 25 degC; type: physicochemical
Outline: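 Solubility of the crystalline solid was measured 24-72 h after adding it to phosphate buffered solution, pH 6.5, at room temperature.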

[34] = Metabolic stability in human liver microsomes assessed as half life; type: ADME, Microsome
[35] = Oral bioavailability in monkey at 5 mg/kg; type: ADME, organism-based, Macaca mulatta; settings: rhesus monkey, in vivo
[36] = Cytotoxicity against human hepatic cancer cells; type: cell-based, Cancer cell lines
[37] = Aqueous solubility of crystalline form of compound in buffer solution of pH 1.5 at 25 degC; type: physicochemical
[38] = Cytotoxicity against human neuronal tumor cells; type: cell-based
[39] = tested on: Hepatocyte; test: Cytotoxicity against human hepatocytes up to 200 uM in presence of CYP450 enzymes; type: ADME, cell-based; outline: as §4
[40] = Oral bioavailability in rat at 5 mg/kg administered as crystalline suspension; type: ADME, organism-based; settings: in vivo
[41] = Aqueous solubility of crystalline form of compound in buffer solution of pH 11 at 25 degC; type: physicochemical
[42] = Oral bioavailability in dog at 5 mg/kg; type: ADME, organism-based, Canis lupus familiaris; settings: in vivo
[43] = Aqueous solubility of crystalline form of compound in buffer solution of pH 2.1 at 25 degC; type: physicochemical

T2 sequence (P08684 whole entry): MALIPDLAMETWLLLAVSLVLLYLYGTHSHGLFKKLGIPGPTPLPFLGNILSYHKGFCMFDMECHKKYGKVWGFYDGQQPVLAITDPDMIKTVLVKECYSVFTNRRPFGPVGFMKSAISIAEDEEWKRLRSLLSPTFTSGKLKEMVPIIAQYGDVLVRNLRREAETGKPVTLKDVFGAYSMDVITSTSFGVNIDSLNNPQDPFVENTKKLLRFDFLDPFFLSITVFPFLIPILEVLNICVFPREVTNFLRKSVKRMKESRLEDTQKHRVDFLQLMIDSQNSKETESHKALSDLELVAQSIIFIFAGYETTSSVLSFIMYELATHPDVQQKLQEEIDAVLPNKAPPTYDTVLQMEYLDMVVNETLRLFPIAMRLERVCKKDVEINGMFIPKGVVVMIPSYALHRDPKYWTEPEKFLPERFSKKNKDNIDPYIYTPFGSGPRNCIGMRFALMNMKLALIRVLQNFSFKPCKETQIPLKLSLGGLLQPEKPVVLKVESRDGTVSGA
Cytochrome P450 2D6, sequence (P10635 whole entry): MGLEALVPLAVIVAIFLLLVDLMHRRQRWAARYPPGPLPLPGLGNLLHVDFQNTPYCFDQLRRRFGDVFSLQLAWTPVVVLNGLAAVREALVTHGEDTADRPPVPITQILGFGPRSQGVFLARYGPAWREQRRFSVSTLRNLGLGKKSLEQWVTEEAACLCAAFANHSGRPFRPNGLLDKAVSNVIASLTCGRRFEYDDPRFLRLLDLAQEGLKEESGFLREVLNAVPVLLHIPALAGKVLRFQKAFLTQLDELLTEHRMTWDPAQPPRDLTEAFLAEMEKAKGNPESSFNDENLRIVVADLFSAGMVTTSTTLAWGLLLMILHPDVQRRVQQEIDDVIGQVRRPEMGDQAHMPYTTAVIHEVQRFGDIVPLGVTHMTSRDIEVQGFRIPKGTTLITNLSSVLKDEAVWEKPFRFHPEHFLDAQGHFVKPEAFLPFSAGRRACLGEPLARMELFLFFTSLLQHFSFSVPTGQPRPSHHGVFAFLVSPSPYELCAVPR
Cytochrome P450 2C9, sequence (P11712 whole entry): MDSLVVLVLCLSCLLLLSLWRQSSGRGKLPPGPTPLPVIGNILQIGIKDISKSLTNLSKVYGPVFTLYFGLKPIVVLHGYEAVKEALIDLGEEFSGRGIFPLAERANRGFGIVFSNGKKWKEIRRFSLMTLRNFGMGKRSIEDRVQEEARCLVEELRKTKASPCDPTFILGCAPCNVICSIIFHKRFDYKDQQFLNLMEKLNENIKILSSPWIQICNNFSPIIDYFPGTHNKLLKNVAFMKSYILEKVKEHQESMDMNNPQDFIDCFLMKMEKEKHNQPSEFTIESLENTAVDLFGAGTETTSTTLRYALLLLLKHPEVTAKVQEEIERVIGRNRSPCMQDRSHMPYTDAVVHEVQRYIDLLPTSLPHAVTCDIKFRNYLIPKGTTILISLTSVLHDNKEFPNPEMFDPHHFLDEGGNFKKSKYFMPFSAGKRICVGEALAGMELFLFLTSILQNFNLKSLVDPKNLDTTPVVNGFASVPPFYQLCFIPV
Cytochrome P450 2C19, sequence (P33261 whole entry): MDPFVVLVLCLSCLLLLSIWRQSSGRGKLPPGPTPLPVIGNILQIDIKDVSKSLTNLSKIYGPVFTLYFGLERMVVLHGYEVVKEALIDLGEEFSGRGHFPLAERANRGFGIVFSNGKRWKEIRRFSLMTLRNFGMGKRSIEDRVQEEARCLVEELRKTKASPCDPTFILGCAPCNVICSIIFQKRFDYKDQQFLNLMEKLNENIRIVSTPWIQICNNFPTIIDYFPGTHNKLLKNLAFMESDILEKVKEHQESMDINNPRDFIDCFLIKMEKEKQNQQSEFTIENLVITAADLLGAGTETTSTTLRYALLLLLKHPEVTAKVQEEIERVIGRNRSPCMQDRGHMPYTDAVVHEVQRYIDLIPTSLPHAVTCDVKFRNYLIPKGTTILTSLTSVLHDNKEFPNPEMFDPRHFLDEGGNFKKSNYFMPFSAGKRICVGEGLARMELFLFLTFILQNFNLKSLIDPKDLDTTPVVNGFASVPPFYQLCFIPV
Voltage-gated inwardly rectifying potassium channel KCNH2, sequence (Q12809 whole entry): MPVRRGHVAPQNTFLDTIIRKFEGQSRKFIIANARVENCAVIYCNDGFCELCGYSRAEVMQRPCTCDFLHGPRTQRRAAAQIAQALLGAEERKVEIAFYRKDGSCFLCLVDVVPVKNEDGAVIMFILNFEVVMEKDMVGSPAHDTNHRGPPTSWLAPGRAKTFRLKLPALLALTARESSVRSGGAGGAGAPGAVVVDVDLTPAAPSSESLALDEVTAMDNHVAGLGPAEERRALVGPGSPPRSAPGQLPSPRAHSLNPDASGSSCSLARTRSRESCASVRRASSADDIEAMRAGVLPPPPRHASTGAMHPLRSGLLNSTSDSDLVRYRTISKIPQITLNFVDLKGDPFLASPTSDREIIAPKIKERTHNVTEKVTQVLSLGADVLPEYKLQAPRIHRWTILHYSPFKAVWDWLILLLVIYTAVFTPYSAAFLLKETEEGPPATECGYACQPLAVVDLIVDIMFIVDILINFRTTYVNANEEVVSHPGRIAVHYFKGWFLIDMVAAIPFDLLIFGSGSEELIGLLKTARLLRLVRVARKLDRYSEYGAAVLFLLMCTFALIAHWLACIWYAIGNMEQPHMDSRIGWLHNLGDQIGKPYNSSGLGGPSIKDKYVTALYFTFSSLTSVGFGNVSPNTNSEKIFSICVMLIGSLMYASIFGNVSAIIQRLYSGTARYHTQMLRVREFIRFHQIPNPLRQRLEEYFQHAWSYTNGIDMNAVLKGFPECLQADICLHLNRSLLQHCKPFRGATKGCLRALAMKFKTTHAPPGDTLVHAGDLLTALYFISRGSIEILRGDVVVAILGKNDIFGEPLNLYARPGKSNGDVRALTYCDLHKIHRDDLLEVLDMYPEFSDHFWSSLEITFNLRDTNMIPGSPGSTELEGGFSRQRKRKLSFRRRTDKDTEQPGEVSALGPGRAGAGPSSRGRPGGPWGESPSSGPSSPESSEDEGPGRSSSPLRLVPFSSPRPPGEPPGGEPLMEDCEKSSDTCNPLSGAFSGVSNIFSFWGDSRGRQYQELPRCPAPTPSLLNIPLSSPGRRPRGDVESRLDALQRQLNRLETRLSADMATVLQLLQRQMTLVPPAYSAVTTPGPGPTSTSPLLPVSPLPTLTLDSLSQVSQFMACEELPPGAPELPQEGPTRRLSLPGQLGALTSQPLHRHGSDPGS

SMILES: COc1ncc(OC)c2c(C(=O)C(=O)N3CCN(C(=O)c4ccccc4)CC3)c[nH]c12
- CC50 [1]: ≥ 120 µM
- CC50 [2]: ≥ 120 µM
- pEC50 [3]: 9.06
- pIC50 [4]: < 4.10
- Ratio [5]: 18
- pEC50 [6]: 7.44
- logD [7]: 1.5
- pIC50 [8]: < 4.40
- CC50 [9]: ≥ 120 µM
- CC50 at 72 h [10]: > 300 µM
- Ratio [11]: 18
- pIC50 [12]: 4.52
- Cmax [13]: 33 µM
- solubility [14]: 40 µg/mL (≈ 94.7 µM)
- half-life [15]: 144 min
- Stability [16]: Stable
- pIC50 [17]: < 4.40
- Stability [18]: Stable
- CC50 [19]: ≥ 120 µM
- solubility [20]: 900 µg/mL (≈ 2130 µM)
- Papp [21]: 17.8 ×10⁻⁶ cm/s
- pEC50 [22]: 8.94
- pIC50 [23]: < 4.40
- AUC [24]: 6.3 µg/h/mL
- Ratio [25]: 18
- pIC50 [26]: < 4.40
- Activity [27]: Non-toxic
- CC50 [28]: ≥ 120 µM
- CC50 [29]: ≥ 120 µM
- pIC50 [30]: < 4.40
- solubility [31]: 250 µg/mL (≈ 592 µM)
- Activity [32]: Non-toxic
- solubility [33]: 40 µg/mL (≈ 94.7 µM)
- half-life [34]: > 100 min
- bioavailability [35]: 60%
- CC50 [36]: ≥ 120 µM
- solubility [37]: 900 µg/mL (≈ 2130 µM)
- CC50 [38]: ≥ 120 µM
- Activity [39]: Non-toxic
- bioavailability [40]: 55%

SMILES: C[C@@H]1CN(C(=O)c2ccccc2)CCN1C(=O)C(=O)c1c[nH]c2cccnc12
- pEC50 [3]: 8.80
- pIC50 [4]: < 4.10
- logD [7]: 0.9
- pIC50 [8]: < 4.40
- CC50 at 72 h [10]: > 300 µM
- pIC50 [12]: < 4.40
- pIC50 [17]: < 4.40
- Papp [21]: 7.6 ×10⁻⁶ cm/s
- pIC50 [23]: < 4.40
- pIC50 [26]: < 4.40
- pIC50 [30]: 4.44
- solubility [33]: 932 µg/mL (≈ 2480 µM)
- half-life [34]: > 100 min

SMILES: C[C@@H]1CN(C(=O)c2ccccc2)CCN1C(=O)C(=O)c1c[nH]c2ncccc12
- pEC50 [3]: 8.77
- pIC50 [4]: < 4.10
- logD [7]: 1.8
- pIC50 [8]: 4.77
- CC50 at 72 h [10]: 280 µM
- pIC50 [12]: 5.10
- pIC50 [17]: < 4.40
- Papp [21]: 16.8 ×10⁻⁶ cm/s
- pIC50 [23]: < 4.40
- pIC50 [26]: < 4.40
- pIC50 [30]: 5.00
- solubility [33]: 936 µg/mL (≈ 2490 µM)
- half-life [34]: 49.5 min

SMILES: C[C@@H]1CN(C(=O)c2ccccc2)CCN1C(=O)C(=O)c1c[nH]c2ccncc12
- pEC50 [3]: 6.24
- pIC50 [4]: < 4.10
- logD [7]: 1.2
- pIC50 [8]: < 4.40
- CC50 at 72 h [10]: > 300 µM
- pIC50 [12]: < 4.40
- pIC50 [17]: < 4.40
- Papp [21]: 1.9 ×10⁻⁶ cm/s
- pIC50 [30]: 4.77
- solubility [33]: 419 µg/mL (≈ 1110 µM)
- half-life [34]: > 100 min

SMILES: C[C@@H]1CN(C(=O)c2ccccc2)CCN1C(=O)C(=O)c1c[nH]c2cnccc12
- pEC50 [3]: 7.67
- pIC50 [4]: < 4.10
- logD [7]: 1.5
- pIC50 [8]: 4.42
- CC50 at 72 h [10]: > 300 µM
- pIC50 [12]: 4.77
- pIC50 [17]: < 4.40
- Papp [21]: < 1.5 ×10⁻⁶ cm/s
- pIC50 [23]: < 4.40
- pIC50 [26]: < 4.40
- pIC50 [30]: 5.14
- solubility [33]: 487 µg/mL (≈ 1290 µM)
- half-life [34]: 38.5 min

SMILES: COc1ccnc2[nH]cc(C(=O)C(=O)N3CCN(C(=O)c4ccccc4)C[C@H]3C)c12
- pEC50 [3]: 8.83
- pEC50 [6]: 7.21
- logD [7]: 1.6
- pIC50 [8]: 5.01
- CC50 at 72 h [10]: > 300 µM
- solubility [41]: 3300 µg/mL (≈ 8120 µM)
- half-life [15]: 18 min
- Papp [21]: 5.1 ×10⁻⁶ cm/s
- pEC50 [22]: 8.57
- AUC [24]: 0.5 µg/h/mL
- solubility [33]: 200 µg/mL (≈ 492 µM)
- half-life [34]: 37 min
- bioavailability [35]: 24%
- bioavailability [42]: 77%
- solubility [43]: 1300 µg/mL (≈ 3200 µM)

SMILES: C[C@@H]1CN(C(=O)c2ccccc2)CCN1C(=O)C(=O)c1c[nH]c2ccccc12
- pEC50 [3]: 8.40
- pIC50 [4]: < 4.10
- logD [7]: 1.9
- pIC50 [8]: 5.32
- CC50 at 72 h [10]: 200 µM
- pIC50 [12]: 5.28
- pIC50 [17]: < 4.40
- Papp [21]: 16.9 ×10⁻⁶ cm/s
- pEC50 [22]: 8.31
- pIC50 [23]: < 4.40
- pIC50 [26]: < 4.40
- pIC50 [30]: 5.59
- solubility [33]: 16 µg/mL (≈ 42.6 µM)
- half-life [34]: 16.9 min
